Results from ChEMBL document CHEMBL3091303, “1,3-Dialkyl-substituted tetrahydropyrimido[1,2-f]purine-2,4-diones as multiple target drugs for the potential treatment of neurodegenerative diseases” (Bioorg Med Chem, 2013).

Assays:
[1] = target: Adenosine receptor A2a (Rattus norvegicus) (UniProt P30543); experiment: Displacement of [3H]MSX-2 from adenosine A2A receptor in rat brain striatum relative to control; type: tissue-based; design: concentration or dose not given beside the values; conditions: concentration not given here
Summary of the method: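 Radioligand binding to rat A2A receptors in rat brain striatal membrane preparations, reported as % inhibition of radioligand binding at the indicated concentration.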

[2] = target: T1, Adenosine receptor A1 (Rattus norvegicus, UniProt P25099); experiment: Displacement of [3H]CCPA from adenosine A1 receptor in rat brain cortex; type: tissue-based
T1 sequence (P25099 whole entry): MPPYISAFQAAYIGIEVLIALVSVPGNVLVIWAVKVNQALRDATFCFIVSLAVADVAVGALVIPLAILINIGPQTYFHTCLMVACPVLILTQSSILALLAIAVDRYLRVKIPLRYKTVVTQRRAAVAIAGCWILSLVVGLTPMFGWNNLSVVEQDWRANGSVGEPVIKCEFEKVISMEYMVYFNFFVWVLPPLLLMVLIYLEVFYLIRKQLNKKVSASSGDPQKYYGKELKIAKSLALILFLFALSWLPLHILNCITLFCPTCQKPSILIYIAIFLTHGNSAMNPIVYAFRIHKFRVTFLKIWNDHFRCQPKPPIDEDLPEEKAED
Summary of the method: (§1)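 Radioligand binding to rat A1 receptors in rat brain cortical membrane preparations. Values are given as Ki, or as % inhibition of radioligand binding at the indicated concentration.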

[3] = target: T2, Amine oxidase [flavin-containing] B (Homo sapiens, UniProt P27338); experiment: Inhibition of human MAO-B
T2 sequence (P27338 whole entry): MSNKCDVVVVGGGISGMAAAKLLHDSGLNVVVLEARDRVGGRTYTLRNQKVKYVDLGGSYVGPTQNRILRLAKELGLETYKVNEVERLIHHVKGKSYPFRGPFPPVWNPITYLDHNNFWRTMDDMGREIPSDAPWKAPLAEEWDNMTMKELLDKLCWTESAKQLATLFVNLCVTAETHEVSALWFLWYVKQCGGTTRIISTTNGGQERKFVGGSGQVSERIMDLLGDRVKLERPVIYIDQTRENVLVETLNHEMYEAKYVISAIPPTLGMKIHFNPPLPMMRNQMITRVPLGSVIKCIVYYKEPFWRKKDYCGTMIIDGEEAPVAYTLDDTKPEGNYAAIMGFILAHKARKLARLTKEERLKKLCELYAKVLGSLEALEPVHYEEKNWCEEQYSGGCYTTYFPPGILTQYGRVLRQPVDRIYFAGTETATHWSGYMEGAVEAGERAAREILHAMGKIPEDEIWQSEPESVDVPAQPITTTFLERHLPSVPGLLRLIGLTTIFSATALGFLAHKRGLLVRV

[4] = target: T3, Adenosine receptor A1 (Rattus norvegicus) (UniProt P25099); experiment: Displacement of [3H]CCPA from adenosine A1 receptor in rat brain cortex relative to control; type: tissue-based; design: concentration or dose not given beside the values; conditions: concentration not given here; summary of the method: as §1
T3 sequence (whole entry): T1 sequence (P25099 whole entry)

[5] = target: T4, Adenosine receptor A2b (Homo sapiens) (UniProt P29275); experiment: Displacement of [3H]PSB-603 from human adenosine A2B receptor relative to control; design: concentration or dose not given beside the values; conditions: concentration not given here
T4 sequence (whole entry): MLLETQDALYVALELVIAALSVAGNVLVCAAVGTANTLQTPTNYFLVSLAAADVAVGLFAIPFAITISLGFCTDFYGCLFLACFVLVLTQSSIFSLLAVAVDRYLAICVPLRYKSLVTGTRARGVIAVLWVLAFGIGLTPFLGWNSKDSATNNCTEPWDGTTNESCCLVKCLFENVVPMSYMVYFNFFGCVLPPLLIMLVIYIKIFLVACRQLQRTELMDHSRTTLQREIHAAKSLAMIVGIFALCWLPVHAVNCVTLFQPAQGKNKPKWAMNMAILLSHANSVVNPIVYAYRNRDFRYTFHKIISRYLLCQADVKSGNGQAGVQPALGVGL

[6] = target: T5, Adenosine receptor A3 (Homo sapiens) (UniProt P0DMS8); experiment: Displacement of [3H]PSB-11 from human adenosine A3 receptor expressed in CHO cells relative to control; type: cell-based; design: concentration or dose not given beside the values; conditions: concentration not given here
T5 sequence (whole entry): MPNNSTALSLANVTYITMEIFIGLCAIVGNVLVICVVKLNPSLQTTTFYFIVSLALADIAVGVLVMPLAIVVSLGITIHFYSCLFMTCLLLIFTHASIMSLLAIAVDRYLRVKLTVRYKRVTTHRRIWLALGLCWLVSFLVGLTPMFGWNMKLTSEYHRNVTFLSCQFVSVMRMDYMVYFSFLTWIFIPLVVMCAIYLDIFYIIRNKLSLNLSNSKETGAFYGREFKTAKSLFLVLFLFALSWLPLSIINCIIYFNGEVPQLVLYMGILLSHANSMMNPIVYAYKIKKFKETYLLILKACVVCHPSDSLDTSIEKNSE

[7] = target: T6, Adenosine receptor A2b (Homo sapiens, UniProt P29275); experiment: Displacement of [3H]PSB-603 from human adenosine A2B receptor
T6 sequence (P29275 whole entry): T4 sequence (whole entry)

[8] = target: Adenosine receptor A2a (Rattus norvegicus, UniProt P30543); experiment: Displacement of [3H]MSX-2 from adenosine A2A receptor in rat brain striatum; type: tissue-based
[9] = target: T7, MAO-B (amine oxidase [flavin-containing] B) (Homo sapiens, UniProt P27338); experiment: Inhibition of human MAO-B at 10 uM relative to control
T7 sequence (P27338 whole entry): T2 sequence (P27338 whole entry)
Summary of the method: (§2)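 Human MAO-A and MAO-B inhibition, screened first at a test concentration of 10 µM.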

[10] = target: T8, Adenosine receptor A3 (Homo sapiens, UniProt P0DMS8); experiment: Displacement of [3H]PSB-11 from human adenosine A3 receptor expressed in CHO cells; type: cell-based
T8 sequence (P0DMS8 whole entry): T5 sequence (whole entry)

[11] = target: Adenosine receptor A2a (Homo sapiens, UniProt P29274); experiment: Displacement of [3H]MSX-2 from human adenosine A2A receptor expressed in CHO cells; type: cell-based
Summary of the method: (§3)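 Radioligand binding to human receptors recombinantly expressed in Chinese hamster ovary (CHO) cells. Results are Ki, or % inhibition of radioligand binding at the indicated concentration.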

[12] = target: T9, MAO-A (amine oxidase [flavin-containing] A) (Homo sapiens, UniProt P21397); experiment: Inhibition of human MAO-A at 10 uM relative to control; summary of the method: as §2
T9 sequence (P21397 whole entry): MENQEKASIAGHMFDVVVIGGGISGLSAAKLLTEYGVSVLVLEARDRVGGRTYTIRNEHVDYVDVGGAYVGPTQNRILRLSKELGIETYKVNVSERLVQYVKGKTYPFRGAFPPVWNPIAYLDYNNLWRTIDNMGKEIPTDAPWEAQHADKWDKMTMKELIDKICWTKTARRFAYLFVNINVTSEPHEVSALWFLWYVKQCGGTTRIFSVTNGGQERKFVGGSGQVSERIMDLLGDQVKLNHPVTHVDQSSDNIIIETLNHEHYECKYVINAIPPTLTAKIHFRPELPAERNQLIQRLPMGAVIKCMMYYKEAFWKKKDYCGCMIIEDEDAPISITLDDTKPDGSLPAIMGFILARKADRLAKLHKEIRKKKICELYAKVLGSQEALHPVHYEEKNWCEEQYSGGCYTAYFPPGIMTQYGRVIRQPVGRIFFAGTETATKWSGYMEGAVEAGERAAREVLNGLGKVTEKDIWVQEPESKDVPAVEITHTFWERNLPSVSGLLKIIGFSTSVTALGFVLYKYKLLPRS

[13] = target: T10, Amine oxidase [flavin-containing] A (Homo sapiens, UniProt P21397); experiment: Inhibition of human MAO-A; summary of the method: as §2
T10 sequence (P21397 whole entry): T9 sequence (P21397 whole entry)

[14] = target: T11, Adenosine receptor A1 (Homo sapiens, UniProt P30542); experiment: Displacement of [3H]CCPA from human adenosine A1 receptor expressed in CHO cells; type: cell-based; summary of the method: as §3
T11 sequence (P30542 whole entry): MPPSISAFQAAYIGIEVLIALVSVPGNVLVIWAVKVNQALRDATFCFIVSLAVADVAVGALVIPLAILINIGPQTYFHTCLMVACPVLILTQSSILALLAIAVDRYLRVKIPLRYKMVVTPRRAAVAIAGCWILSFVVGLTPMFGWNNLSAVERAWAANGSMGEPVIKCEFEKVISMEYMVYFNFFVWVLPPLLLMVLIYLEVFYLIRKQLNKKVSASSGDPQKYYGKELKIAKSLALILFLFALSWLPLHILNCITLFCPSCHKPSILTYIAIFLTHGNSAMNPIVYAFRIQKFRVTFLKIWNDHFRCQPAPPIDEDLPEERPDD

Adenosine receptor A2a (Homo sapiens, UniProt P29274), sequence (P29274 whole entry): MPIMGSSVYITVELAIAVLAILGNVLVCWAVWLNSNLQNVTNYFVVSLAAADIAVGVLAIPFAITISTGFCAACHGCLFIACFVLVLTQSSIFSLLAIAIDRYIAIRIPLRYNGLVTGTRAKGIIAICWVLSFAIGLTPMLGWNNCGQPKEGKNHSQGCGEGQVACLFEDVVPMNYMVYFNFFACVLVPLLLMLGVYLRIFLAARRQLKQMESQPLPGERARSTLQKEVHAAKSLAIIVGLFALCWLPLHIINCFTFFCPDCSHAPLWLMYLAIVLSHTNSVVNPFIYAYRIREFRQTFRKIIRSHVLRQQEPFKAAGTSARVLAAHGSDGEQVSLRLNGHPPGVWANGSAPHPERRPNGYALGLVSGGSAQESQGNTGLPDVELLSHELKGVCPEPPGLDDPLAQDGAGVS
Adenosine receptor A2a (Rattus norvegicus, UniProt P30543), sequence (P30543 whole entry): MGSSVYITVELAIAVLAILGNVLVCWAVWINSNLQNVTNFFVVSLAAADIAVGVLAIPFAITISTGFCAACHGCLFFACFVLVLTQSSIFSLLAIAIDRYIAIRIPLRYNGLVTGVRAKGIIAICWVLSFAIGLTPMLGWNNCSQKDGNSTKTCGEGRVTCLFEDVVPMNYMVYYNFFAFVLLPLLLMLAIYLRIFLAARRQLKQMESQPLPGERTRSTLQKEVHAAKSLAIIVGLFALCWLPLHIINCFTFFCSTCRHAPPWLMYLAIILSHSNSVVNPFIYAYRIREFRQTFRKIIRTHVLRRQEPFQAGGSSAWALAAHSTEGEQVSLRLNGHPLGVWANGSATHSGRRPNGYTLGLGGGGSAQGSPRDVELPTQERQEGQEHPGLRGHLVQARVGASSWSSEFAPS
Adenosine receptor A2a (Rattus norvegicus), sequence (P30543 whole entry): as above

SMILES | inhibition [1] | Ki [2] | IC50 [3] | inhibition [4] | inhibition [5] | inhibition [6] | Ki [7] | Ki [8] | inhibition at 10 µM [9] | Ki [10] | Ki [11] | inhibition at 10 µM [12] | IC50 [13] | Ki [14]
C#CCn1c(=O)c2c(nc3n2CCCN3C2CCN(Cc3ccccc3)CC2)n(C)c1=O | – | > 10000 nM | > 10000 nM | 32% | -2% | 3% | > 1000 nM | 2470 nM | 22% | > 1000 nM | 628 nM | – | – | –
CCCn1c(=O)c2c(nc3n2CCCN3CCC(=O)N2CCN(c3ccccc3)CC2)n(CCC)c1=O | 14% | > 1500 nM | > 10000 nM | 5% | -5% | 21% | > 1000 nM | > 10000 nM | 30% | > 1000 nM | – | – | – | –
Cn1c(=O)c2c(nc3n2CCCN3CC(=O)N2CCN(Cc3ccc(C(F)(F)F)cc3)CC2)n(C)c1=O | 27% | > 1500 nM | 3480 nM | 2% | 2% | 36% | > 1000 nM | > 10000 nM | – | > 10000 nM | – | 6% | > 10000 nM | –
CCCn1c(=O)c2c(nc3n2CCCN3CCC(=O)N2CCN(Cc3ccc(Cl)cc3)CC2)n(CCC)c1=O | 40% | > 1500 nM | 3600 nM | 8% | -4% | 23% | > 1000 nM | > 10000 nM | – | > 1000 nM | – | 1% | > 10000 nM | –
CCn1c(=O)c2c(nc3n2CCCN3CCc2ccc(OC)cc2)n(CC)c1=O | – | > 10000 nM | 4760 nM | 20% | 29% | – | > 1000 nM | 624 nM | – | 6320 nM | 2530 nM | 2% | > 10000 nM | –

The remaining lines, values ahead:

inhibition [1] | Ki [2] | IC50 [3] | inhibition [4] | inhibition [5] | inhibition [6] | Ki [7] | Ki [8] | inhibition at 10 µM [9] | Ki [10] | Ki [11] | inhibition at 10 µM [12] | IC50 [13] | Ki [14] | SMILES
41% | > 1500 nM | > 10000 nM | 0% | -8% | 15% | > 1000 nM | > 10000 nM | 30% | > 10000 nM | – | – | – | – | COc1ccc(CN2CCN(C(=O)CN3CCCn4c3nc3c4c(=O)n(C)c(=O)n3C)CC2)cc1
– | 227 nM | 10000 nM | – | 8% | – | – | 696 nM | 51% | – | 322 nM | 5% | > 10000 nM | 1330 nM | C#CCn1c(=O)c2c(nc3n2CCCN3Cc2cccc(OC)c2)n(C)c1=O
– | 114 nM | 10000 nM | – | – | 30% | 1740 nM | 259 nM | 51% | > 10000 nM | 626 nM | 0% | > 10000 nM | 410 nM | C#CCn1c(=O)c2c(nc3n2CCCN3Cc2cccs2)n(C)c1=O
